What was measured:
Rattus norvegicus [1] = species on record: Rattus norvegicus; assay: Effect on oxygen consumption rate in Wistar Albino rat liver mitochondria assessed as inhibition in state 3 respiration at 25 uM in presence of succinate relative to control; assay type: functional; parameters: scale not given: the % may be the effect or the level left
Procedure, shortened: (§1)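 Isolated rat liver mitochondria respiring on glutamate or succinate as substrate; oxygen consumption recorded. State 3 is the rate after ADP addition and state 4 the rate after ADP is exhausted. The respiratory control coefficient (RCC) and ADP/O ratio were determined in the same runs. Flavone tested across 25–200 μM.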

Rattus norvegicus [2] = species on record: Rattus norvegicus; assay: Effect on respiratory control coefficient in Wistar Albino rat liver mitochondria at 50 uM in presence of succinate relative to control; assay type: functional; procedure, shortened: as §1
Rattus norvegicus [3] = species on record: Rattus norvegicus; assay: Effect on respiratory control coefficient in Wistar Albino rat liver mitochondria at 25 uM in presence of succinate relative to control; assay type: functional; procedure, shortened: as §1
Rattus norvegicus [4] = species on record: Rattus norvegicus; assay: Effect on oxygen consumption rate in Wistar Albino rat liver mitochondria assessed as inhibition in state 3 respiration at 50 uM in presence of succinate relative to control; assay type: functional; parameters: scale not given: the % may be the effect or the level left; procedure, shortened: as §1
Rattus norvegicus [5] = species on record: Rattus norvegicus; assay: Effect on oxygen consumption rate in Wistar Albino rat liver mitochondria assessed as inhibition in state 3 respiration at 75 uM in presence of succinate relative to control; assay type: functional; parameters: scale not given: the % may be the effect or the level left; procedure, shortened: as §1
Rattus norvegicus [6] = species on record: Rattus norvegicus; assay: Effect on oxygen consumption rate in Wistar Albino rat liver mitochondria assessed as inhibition in state 3 respiration at 100 uM in presence of succinate relative to control; assay type: functional; parameters: scale not given: the % may be the effect or the level left; procedure, shortened: as §1
Rattus norvegicus [7] = species on record: Rattus norvegicus; assay: Effect on oxygen consumption rate in Wistar Albino rat liver mitochondria assessed as inhibition in state 3 respiration at 200 uM in presence of succinate relative to control; assay type: functional; parameters: scale not given: the % may be the effect or the level left; procedure, shortened: as §1
Rattus norvegicus [8] = species on record: Rattus norvegicus; assay: Effect on ADP/O ratio in Wistar Albino rat liver mitochondria at 25 uM in presence of succinate relative to control; assay type: functional; procedure, shortened: as §1
Rattus norvegicus [9] = species on record: Rattus norvegicus; assay: Effect on ADP/O ratio in Wistar Albino rat liver mitochondria at 50 uM in presence of succinate relative to control; assay type: functional; procedure, shortened: as §1
Rattus norvegicus [10] = species on record: Rattus norvegicus; assay: Effect on ADP/O ratio in Wistar Albino rat liver mitochondria at 75 uM in presence of succinate relative to control; assay type: functional; procedure, shortened: as §1
Rattus norvegicus [11] = species on record: Rattus norvegicus; assay: Effect on ADP/O ratio in Wistar Albino rat liver mitochondria at 100 uM in presence of succinate relative to control; assay type: functional; procedure, shortened: as §1
Rattus norvegicus [12] = species on record: Rattus norvegicus; assay: Effect on oxygen consumption rate in Wistar Albino rat liver mitochondria assessed as inhibition in state 3 respiration at 25 uM in presence of sodium glutamate relative to control; assay type: functional; parameters: scale not given: the % may be the effect or the level left; procedure, shortened: as §1
Rattus norvegicus [13] = species on record: Rattus norvegicus; assay: Effect on oxygen consumption rate in Wistar Albino rat liver mitochondria assessed as inhibition in state 3 respiration at 50 uM in presence of sodium glutamate relative to control; assay type: functional; parameters: scale not given: the % may be the effect or the level left; procedure, shortened: as §1
Rattus norvegicus [14] = species on record: Rattus norvegicus; assay: Effect on oxygen consumption rate in Wistar Albino rat liver mitochondria assessed as inhibition in state 3 respiration at 75 uM in presence of sodium glutamate relative to control; assay type: functional; parameters: scale not given: the % may be the effect or the level left; procedure, shortened: as §1
Rattus norvegicus [15] = species on record: Rattus norvegicus; assay: Effect on oxygen consumption rate in Wistar Albino rat liver mitochondria assessed as inhibition in state 3 respiration at 100 uM in presence of sodium glutamate relative to control; assay type: functional; parameters: scale not given: the % may be the effect or the level left; procedure, shortened: as §1
Rattus norvegicus [16] = species on record: Rattus norvegicus; assay: Effect on oxygen consumption rate in Wistar Albino rat liver mitochondria assessed as inhibition in state 3 respiration at 200 uM in presence of sodium glutamate relative to control; assay type: functional; parameters: scale not given: the % may be the effect or the level left; procedure, shortened: as §1
Rattus norvegicus [17] = species on record: Rattus norvegicus; assay: Effect on oxygen consumption rate in Wistar Albino rat liver mitochondria assessed as inhibition in state 4 respiration at 25 uM in presence of sodium glutamate relative to control; assay type: functional; parameters: scale not given: the % may be the effect or the level left; procedure, shortened: as §1
Rattus norvegicus [18] = species on record: Rattus norvegicus; assay: Effect on oxygen consumption rate in Wistar Albino rat liver mitochondria assessed as inhibition in state 4 respiration at 50 uM in presence of sodium glutamate relative to control; assay type: functional; parameters: scale not given: the % may be the effect or the level left; procedure, shortened: as §1
Rattus norvegicus [19] = species on record: Rattus norvegicus; assay: Effect on oxygen consumption rate in Wistar Albino rat liver mitochondria assessed as inhibition in state 4 respiration at 75 uM in presence of sodium glutamate relative to control; assay type: functional; parameters: scale not given: the % may be the effect or the level left; procedure, shortened: as §1
Rattus norvegicus [20] = species on record: Rattus norvegicus; assay: Inhibition of NADH dehydrogenase in Wistar Albino rat liver mitochondria at 25 uM relative to control; parameters: scale not given: the % may be the effect or the level left
Rattus norvegicus [21] = species on record: Rattus norvegicus; assay: Inhibition of NADH dehydrogenase in Wistar Albino rat liver mitochondria at 75 uM relative to control; parameters: scale not given: the % may be the effect or the level left
Rattus norvegicus [22] = species on record: Rattus norvegicus; assay: Inhibition of NADH dehydrogenase in Wistar Albino rat liver mitochondria at 100 uM relative to control; parameters: scale not given: the % may be the effect or the level left
Rattus norvegicus [23] = species on record: Rattus norvegicus; assay: Inhibition of NADH dehydrogenase in Wistar Albino rat liver mitochondria at 200 uM relative to control; parameters: scale not given: the % may be the effect or the level left
Rattus norvegicus [24] = species on record: Rattus norvegicus; assay: Inhibition of NADH-cytochrome c reductase in Wistar Albino rat liver mitochondria at 25 uM relative to control; parameters: scale not given: the % may be the effect or the level left
Rattus norvegicus [25] = species on record: Rattus norvegicus; assay: Inhibition of NADH-cytochrome c reductase in Wistar Albino rat liver mitochondria at 50 uM relative to control; parameters: scale not given: the % may be the effect or the level left
Rattus norvegicus [26] = species on record: Rattus norvegicus; assay: Effect on oxygen consumption rate in Wistar Albino rat liver mitochondria assessed as inhibition in state 4 respiration at 25 uM in presence of succinate relative to control; assay type: functional; parameters: scale not given: the % may be the effect or the level left; procedure, shortened: as §1
Rattus norvegicus [27] = species on record: Rattus norvegicus; assay: Effect on oxygen consumption rate in Wistar Albino rat liver mitochondria assessed as inhibition in state 4 respiration at 50 uM in presence of succinate relative to control; assay type: functional; parameters: scale not given: the % may be the effect or the level left; procedure, shortened: as §1
Rattus norvegicus [28] = species on record: Rattus norvegicus; assay: Effect on oxygen consumption rate in Wistar Albino rat liver mitochondria assessed as inhibition in state 4 respiration at 75 uM in presence of succinate relative to control; assay type: functional; parameters: scale not given: the % may be the effect or the level left; procedure, shortened: as §1
Rattus norvegicus [29] = species on record: Rattus norvegicus; assay: Effect on oxygen consumption rate in Wistar Albino rat liver mitochondria assessed as inhibition in state 4 respiration at 100 uM in presence of succinate relative to control; assay type: functional; parameters: scale not given: the % may be the effect or the level left; procedure, shortened: as §1
Rattus norvegicus [30] = species on record: Rattus norvegicus; assay: Effect on respiratory control coefficient in Wistar Albino rat liver mitochondria at 75 uM in presence of succinate relative to control; assay type: functional; procedure, shortened: as §1
Rattus norvegicus [31] = species on record: Rattus norvegicus; assay: Effect on respiratory control coefficient in Wistar Albino rat liver mitochondria at 100 uM in presence of succinate relative to control; assay type: functional; procedure, shortened: as §1
Rattus norvegicus [32] = species on record: Rattus norvegicus; assay: Effect on oxygen consumption rate in Wistar Albino rat liver mitochondria assessed as inhibition in state 4 respiration at 100 uM in presence of sodium glutamate relative to control; assay type: functional; parameters: scale not given: the % may be the effect or the level left; procedure, shortened: as §1
Rattus norvegicus [33] = species on record: Rattus norvegicus; assay: Effect on respiratory control coefficient in Wistar Albino rat liver mitochondria at 25 uM in presence of sodium glutamate relative to control; assay type: functional; procedure, shortened: as §1
Rattus norvegicus [34] = species on record: Rattus norvegicus; assay: Effect on respiratory control coefficient in Wistar Albino rat liver mitochondria at 50 uM in presence of sodium glutamate relative to control; assay type: functional; procedure, shortened: as §1
Rattus norvegicus [35] = species on record: Rattus norvegicus; assay: Effect on respiratory control coefficient in Wistar Albino rat liver mitochondria at 75 uM in presence of sodium glutamate relative to control; assay type: functional; procedure, shortened: as §1
Rattus norvegicus [36] = species on record: Rattus norvegicus; assay: Effect on respiratory control coefficient in Wistar Albino rat liver mitochondria at 100 uM in presence of sodium glutamate relative to control; assay type: functional; procedure, shortened: as §1
Rattus norvegicus [37] = species on record: Rattus norvegicus; assay: Effect on ADP/O ratio in Wistar Albino rat liver mitochondria at 25 uM in presence of sodium glutamate relative to control; assay type: functional; procedure, shortened: as §1
Rattus norvegicus [38] = species on record: Rattus norvegicus; assay: Effect on ADP/O ratio in Wistar Albino rat liver mitochondria at 50 uM in presence of sodium glutamate relative to control; assay type: functional; procedure, shortened: as §1
Rattus norvegicus [39] = species on record: Rattus norvegicus; assay: Effect on ADP/O ratio in Wistar Albino rat liver mitochondria at 75 uM in presence of sodium glutamate relative to control; assay type: functional; procedure, shortened: as §1
Rattus norvegicus [40] = species on record: Rattus norvegicus; assay: Effect on ADP/O ratio in Wistar Albino rat liver mitochondria at 100 uM in presence of sodium glutamate relative to control; procedure, shortened: as §1
Rattus norvegicus [41] = species on record: Rattus norvegicus; assay: Inhibition of NADH-cytochrome c reductase in Wistar Albino rat liver mitochondria at 75 uM relative to control; parameters: scale not given: the % may be the effect or the level left

COc1c(O)cc2oc(-c3ccc(O)c(O)c3)cc(=O)c2c1O
Activity (Rattus norvegicus [1]): 83%
Activity (Rattus norvegicus [2]): 55.1%
Activity (Rattus norvegicus [3]): 76.4%
Activity (Rattus norvegicus [4]): 55.2%
Activity (Rattus norvegicus [5]): 51.2%
Activity (Rattus norvegicus [6]): 45.4%
Activity (Rattus norvegicus [7]): 34.7%
Activity (Rattus norvegicus [8]): 85.8%
Activity (Rattus norvegicus [9]): 85.4%
Activity (Rattus norvegicus [10]): 81.6%
Activity (Rattus norvegicus [11]): 74.7%
Activity (Rattus norvegicus [12]): 84.9%
Activity (Rattus norvegicus [13]): 66%
Activity (Rattus norvegicus [14]): 54.9%
Activity (Rattus norvegicus [15]): 31.8%
Activity (Rattus norvegicus [16]): 19.8%
Activity (Rattus norvegicus [17]): 109%
Activity (Rattus norvegicus [18]): 102%
Activity (Rattus norvegicus [19]): 109%
Activity (Rattus norvegicus [20]): 42%
Activity (Rattus norvegicus [21]): 51%
Activity (Rattus norvegicus [22]): 50%
Activity (Rattus norvegicus [23]): 39%
Activity (Rattus norvegicus [24]): 54%
Activity (Rattus norvegicus [25]): 45%
Activity (Rattus norvegicus [26]): 106%
Activity (Rattus norvegicus [27]): 109%
Activity (Rattus norvegicus [28]): 121%
Activity (Rattus norvegicus [29]): 132%
Activity (Rattus norvegicus [30]): 52.9%
Activity (Rattus norvegicus [31]): 36.8%
Activity (Rattus norvegicus [32]): 99.4%
Activity (Rattus norvegicus [33]): 73%
Activity (Rattus norvegicus [34]): 66.5%
Activity (Rattus norvegicus [35]): 40.9%
Activity (Rattus norvegicus [36]): 24.9%
Activity (Rattus norvegicus [37]): 92.8%
Activity (Rattus norvegicus [38]): 85%
Activity (Rattus norvegicus [39]): 90.6%
Activity (Rattus norvegicus [40]): 88.6%
Activity (Rattus norvegicus [41]): 46%
